Results published in paper PMC6503206 (International Journal of Nanomedicine, 2019).
Converted amounts (≈) assume the structure as drawn.

How the values were obtained:
[1] = Solubility of celecoxib in oils and cosurfactants; format: physicochemical; conditions: thermodynamic from solid
Procedure, shortened: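 Excess solid test compound was stirred magnetically in 2 mL of each neat oil or cosurfactant at room temperature for 24 hrs, then centrifuged at 10,000 rpm for 10 mins. The supernatant was passed through a 0.45 µm membrane, diluted with methanol, and quantified by HPLC on a 5 µm C18 reversed-phase column (4.6×250 mm).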

[2] = cited from earlier work
[3] = cited from earlier work; remark: listed apart in the source

Cc1ccc(-c2cc(C(F)(F)F)nn2-c2ccc(S(N)(=O)=O)cc2)cc1 [celecoxib, Celecoxib]
solubility at 24 h ([1]; PEG 400, organic solvent or mixture): 433 ± 31.7 mg/mL (≈ 1140 mM) | solubility at 24 h ([1]; ethanol, organic solvent or mixture): 79.2 ± 10.2 mg/mL (≈ 208 mM) | solubility at 24 h ([1]; fish oil, oil or lipid): 3.25 ± 0.16 mg/mL (≈ 8.52 mM) | solubility at 24 h ([1]; glycerine, organic solvent or mixture): 0.42 ± 0.01 mg/mL (≈ 1.1 mM) | solubility at 24 h ([1]; medium-chain triglycerides (MCT oil), oil or lipid): 11.6 ± 3.08 mg/mL (≈ 30.5 mM) | solubility at 24 h ([1]; oleic acid, oil or lipid): 0.73 ± 0.06 mg/mL (≈ 1.91 mM) | solubility at 24 h ([1]; propylene glycol (PG), organic solvent or mixture): 24.2 ± 0.99 mg/mL (≈ 63.6 mM) | solubility in water [2]: 0.00255 to 0.00457 mg/mL

CCN(CC)c1ccc2nc3c4ccccc4c(=O)cc-3oc2c1 [Nile red]
log partition coefficient [3]: 5.0
